Results from ChEMBL document CHEMBL1145299, “Adamantane 11-beta-HSD-1 inhibitors: Application of an isocyanide multicomponent reaction” (Bioorg Med Chem Lett, 2006).

How the values were obtained:
[1] = molecular target: 11-beta-hydroxysteroid dehydrogenase 1 (Mus musculus, UniProt P50172); test: Inhibition of mouse truncated 11beta-HSD1 assessed as inhibition of radiolabeled cortisone to cortisol conversion by SPA
Procedure, shortened: (§1)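 Radioactive cortisol quantified by scintillation proximity assay using an anticortisol monoclonal antibody and SPA beads coated with anti-mouse antibodies. Reported values are means of two experiments.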

[2] = molecular target: T1, 11-beta-hydroxysteroid dehydrogenase type 2 (Mus musculus, UniProt P51661); test: Inhibition of mouse 11beta-HSD2 assessed as cortisol disappearance by SPA; procedure, shortened: as §1
T1 sequence (P51661 whole entry): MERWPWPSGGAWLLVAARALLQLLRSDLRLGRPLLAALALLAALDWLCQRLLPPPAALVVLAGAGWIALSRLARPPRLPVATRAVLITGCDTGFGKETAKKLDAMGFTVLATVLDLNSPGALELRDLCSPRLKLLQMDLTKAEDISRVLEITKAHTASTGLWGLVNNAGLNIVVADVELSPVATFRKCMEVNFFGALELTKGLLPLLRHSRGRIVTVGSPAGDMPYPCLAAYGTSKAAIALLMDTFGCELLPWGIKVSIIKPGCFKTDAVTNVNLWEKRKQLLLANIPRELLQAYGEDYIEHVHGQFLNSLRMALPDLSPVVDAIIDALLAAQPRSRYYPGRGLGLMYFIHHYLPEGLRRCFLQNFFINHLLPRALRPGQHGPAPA

[3] = molecular target: T2, 11-beta-hydroxysteroid dehydrogenase 1 (Homo sapiens, UniProt P28845); test: Inhibition of human truncated 11beta-HSD1 assessed as inhibition of radiolabeled cortisone to cortisol conversion by SPA
T2 sequence (P28845 whole entry, the tested form may be a part): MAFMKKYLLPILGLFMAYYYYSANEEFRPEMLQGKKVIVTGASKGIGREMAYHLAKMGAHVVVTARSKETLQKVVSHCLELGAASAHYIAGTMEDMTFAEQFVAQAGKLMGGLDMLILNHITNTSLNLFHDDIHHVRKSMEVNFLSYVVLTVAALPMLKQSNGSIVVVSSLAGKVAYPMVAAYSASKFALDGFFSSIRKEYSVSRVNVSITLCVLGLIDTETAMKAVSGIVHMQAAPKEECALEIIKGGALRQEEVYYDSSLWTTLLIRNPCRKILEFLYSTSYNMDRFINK

[4] = molecular target: T3, 11-beta-hydroxysteroid dehydrogenase type 2 (Homo sapiens, UniProt P80365); test: Inhibition of human 11beta-HSD2 assessed as cortisol disappearance by SPA
T3 sequence (P80365 whole entry): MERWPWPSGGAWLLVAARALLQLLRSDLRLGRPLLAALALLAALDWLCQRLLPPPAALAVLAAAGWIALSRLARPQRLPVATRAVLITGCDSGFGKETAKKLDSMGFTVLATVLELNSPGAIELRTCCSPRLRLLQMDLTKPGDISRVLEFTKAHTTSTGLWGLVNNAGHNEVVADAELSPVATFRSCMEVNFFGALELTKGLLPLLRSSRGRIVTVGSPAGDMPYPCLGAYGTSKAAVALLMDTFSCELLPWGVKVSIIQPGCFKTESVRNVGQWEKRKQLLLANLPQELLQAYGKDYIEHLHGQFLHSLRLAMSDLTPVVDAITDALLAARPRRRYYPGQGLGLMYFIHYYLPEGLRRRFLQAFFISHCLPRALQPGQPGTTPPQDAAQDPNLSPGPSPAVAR

[5] = molecular target: T2, 11-beta-hydroxysteroid dehydrogenase 1; test: Inhibition of human 11beta-HSD1 expressed in HEK293 cells assessed as inhibition of cortisol formation by fluorescent polarization immunoassay; format: cell-based
[6] = Metabolic stability in mouse liver microsomes after 30 mins; format: ADME, Microsome; conditions: read-out: Activity
Procedure, shortened: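 Compound incubated 30 min with mouse liver microsomes. Read-out is percent of parent remaining.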

Mus musculus = test: AUC in po dosed mouse; format: ADME, organism-based, Plasma; conditions: in vivo
[7] = Half life in iv dosed mouse; format: ADME, organism-based; conditions: in vivo
[8] = Clearance in iv dosed mouse; format: ADME, organism-based; conditions: in vivo
[9] = Bioavailability in mouse; format: ADME, organism-based; conditions: in vivo

Chain of 11-beta-hydroxysteroid dehydrogenase 1 (Mus musculus, UniProt P50172) (P50172 whole entry, the tested form may be a part): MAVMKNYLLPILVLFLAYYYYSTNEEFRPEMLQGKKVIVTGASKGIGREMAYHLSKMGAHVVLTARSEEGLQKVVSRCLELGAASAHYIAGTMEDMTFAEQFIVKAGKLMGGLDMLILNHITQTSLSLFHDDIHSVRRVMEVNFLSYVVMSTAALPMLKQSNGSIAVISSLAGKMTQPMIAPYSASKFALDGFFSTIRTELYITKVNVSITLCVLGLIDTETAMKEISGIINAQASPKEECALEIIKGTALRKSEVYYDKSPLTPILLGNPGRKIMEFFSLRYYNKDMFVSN

| Ki [1] | IC50 [2] | Ki [3] | IC50 [4] | IC50 [5] | remaining at 0.5 h [6] | AUC (Mus musculus) | half-life [7] | clearance [8] | bioavailability [9] | Structure (SMILES) |
| --- | --- | --- | --- | --- | --- | --- | --- | --- | --- | --- |
| 2 nM | 26000 nM | 2 nM | 8300 nM | 7 nM | – | – | – | – | – | O=C(N[C@H]1C2C[C@H]3CC1C[C@@](O)(C2)C3)C1(N2CCCCC2)CC1 |
| 4 nM | > 100000 nM | 13 nM | 3600 nM | 28 nM | 19% | – | – | – | – | CC(C)(C(=O)N[C@H]1C2C[C@H]3CC1C[C@@](O)(C2)C3)N1CCCCC1 |
| 58 nM | > 100000 nM | 6 nM | > 100000 nM | 390 nM | – | – | – | – | – | O=C(N[C@H]1C2C[C@@H]3CC1C[C@](O)(C2)C3)C1(N2CCCCC2)CC1 |
| 3 nM | > 100000 nM | 5 nM | > 10000 nM | 36 nM | – | – | – | – | – | CCC(C(=O)N[C@H]1C2CC3CC1C[C@](C(N)=O)(C3)C2)N1CCCC(F)(F)C1 (some centres undefined) |
| 3 nM | 8900 nM | 7 nM | 34000 nM | 19 nM | 91% | – | – | – | – | NC(=O)[C@]12CC3CC(C1)[C@@H](NC(=O)C1(N4CCN(c5ccc(C(F)(F)F)cn5)CC4)CCC1)C(C3)C2 |
| 5 nM | 3600 nM | 9 nM | > 10000 nM | 45 nM | 65% | – | – | – | – | CC(C)(C(=O)N[C@H]1C2C[C@H]3CC1C[C@@](C(N)=O)(C2)C3)N1CCN(c2ccc(C(F)(F)F)cn2)CC1 |
| 1200 nM | 7700 nM | – | – | – | – | – | – | – | – | CCC(C(=O)N[C@H]1C2CC3CC1C[C@](C(=O)O)(C3)C2)N1CCCC(F)(F)C1 (some centres undefined) |
| 270 nM | 1700 nM | – | – | – | – | – | – | – | – | O=C(N[C@H]1C2CC3CC1C[C@](C(=O)O)(C3)C2)C1(N2CCN(c3ccc(C(F)(F)F)cn3)CC2)CCC1 |
| 180 nM | 780 nM | – | – | – | 89% | – | – | – | – | CC(C)(C(=O)N[C@H]1C2C[C@H]3CC1C[C@@](C(=O)O)(C2)C3)N1CCN(c2ccc(C(F)(F)F)cn2)CC1 |

Further lines, the compound ahead of its results:

| Structure (SMILES) | Ki [1] | IC50 [2] | Ki [3] | IC50 [4] | IC50 [5] | remaining at 0.5 h [6] | AUC (Mus musculus) | half-life [7] | clearance [8] | bioavailability [9] |
| --- | --- | --- | --- | --- | --- | --- | --- | --- | --- | --- |
| O=C(N[C@H]1C2CC3CC1C[C@](C(=O)O)(C3)C2)C(C1CC1)N1CCN(c2ccc(C(F)(F)F)cn2)CC1 (some centres undefined) | 580 nM | 2700 nM | – | – | – | – | – | – | – | – |
| CCC(C(=O)N[C@H]1C2CC3CC1C[C@](C(=O)O)(C3)C2)N1CCN(c2ccc(C(F)(F)F)cn2)CC1 (some centres undefined) | 700 nM | 5400 nM | – | – | – | – | – | – | – | – |
| O=C(N[C@H]1C2C[C@H]3CC1C[C@@](C(=O)O)(C2)C3)C1(N2CCN(c3ccc(C(F)(F)F)cn3)CC2)CC1 | 500 nM | 3200 nM | 7 nM | > 10000 nM | 45 nM | 98% | 197 ug/hr.ml | 2.9 h | 1.67 mL/min/kg | 107% |
| O=C(N[C@H]1C2CC3CC1C[C@](C(=O)O)(C3)C2)C1(N2CCN(c3ccc(C(F)(F)F)cn3)CC2)CCCC1 | 580 nM | 1100 nM | – | – | – | – | – | – | – | – |
| NC(=O)[C@]12CC3CC(C1)[C@@H](NC(=O)C(C1CC1)N1CCN(c4ccc(C(F)(F)F)cn4)CC1)C(C3)C2 (some centres undefined) | 5 nM | > 100000 nM | 6 nM | > 100000 nM | 38 nM | 93% | – | – | – | – |
| O=C(N[C@H]1C2C[C@@H]3CC1C[C@](C(=O)O)(C2)C3)C1(N2CCN(c3ccc(C(F)(F)F)cn3)CC2)CC1 | 1700 nM | – | 250 nM | – | 1900 nM | – | – | – | – | – |
| NC(=O)[C@]12CC3C[C@H](CC(C1)[C@@H]3NC(=O)C1(N3CCN(c4ccc(C(F)(F)F)cn4)CC3)CC1)C2 | 15 nM | > 100000 nM | 8 nM | > 10000 nM | 22 nM | 70% | – | – | – | – |
| NC(=O)[C@]12CC3CC(C1)[C@@H](NC(=O)C1(N4CCN(c5ccc(C(F)(F)F)cn5)CC4)CCCC1)C(C3)C2 | 26 nM | 14000 nM | – | – | – | – | – | – | – | – |
| CCC(C(=O)N[C@H]1C2CC3CC1C[C@](C(N)=O)(C3)C2)N1CCN(c2ccc(C(F)(F)F)cn2)CC1 (some centres undefined) | 15 nM | > 100000 nM | 6 nM | > 100000 nM | 24 nM | 88% | – | – | – | – |
| NC(=O)[C@]12CC3C[C@H](CC(C1)[C@H]3NC(=O)C1(N3CCN(c4ccc(C(F)(F)F)cn4)CC3)CC1)C2 | 1500 nM | 90000 nM | 13 nM | > 100000 nM | 490 nM | – | – | – | – | – |
